In data set [1] the target is Matrix metalloproteinase-14 (Homo sapiens) (UniProt P50281). As to the kind of experiment: Inhibition of human recombinant […] catalytic domain (112 to 298 aa) expressed in Escherichia coli.
The target of data set [2] is Hepatitis C virus serine protease, NS3/NS4A (Hepatitis C virus) (UniProt D2K2A8+A3EZI9). The data set is described as follows: Inhibition of HCV NS3/4A protease. As to conditions: Hepacivirus hominis.
Data set [3] deals with Hepatitis C virus. As to the kind of experiment: Antiviral activity against HCV genotype 1b infected in human Huh7 cells after 3 days by luciferase reporter gene assay. The data set is classed as functional, cell-based, Hepacivirus hominis. As to conditions: Huh-7, 72 h.
The target of data set [4] is Disintegrin and metalloproteinase domain-containing protein 17 (Homo sapiens) (UniProt P78536). The data set is described as follows: Inhibition of human recombinant TACE catalytic domain (215 to 671 aa) expressed in Escherichia coli.
In data set [5] the test system is Hepatitis C virus. As to the kind of experiment: Antiviral activity against HCV genotype 1b infected in human Huh7 cells assessed as reduction in viral RNA level at 2 uM after 3 days by RT-qPCR. In kind it is functional, Hepacivirus hominis, Huh-7. The arrangement: scale not given: the % may be the effect or the level left. The method, boiled down:
(§1)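 Replicon-bearing Huh7 cells, 6 X 10^3 per well, exposed to compound in DMSO or DMSO alone for three days at 37 °C/5% CO2. Replicon RNA quantified by TaqMan Cells-to-CT RT-qPCR with NS5B primers/probe, using GAPDH in parallel wells as reference. Level relative to DMSO-treated cells calculated as 2-∆∆CT. Triplicate wells.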
Background: Real-time PCR tracks product formation cycle by cycle.

Data set [6] deals with T1, Protein deacetylase HDAC6 (Homo sapiens) (UniProt Q9UBN7).
T1 sequence (whole entry): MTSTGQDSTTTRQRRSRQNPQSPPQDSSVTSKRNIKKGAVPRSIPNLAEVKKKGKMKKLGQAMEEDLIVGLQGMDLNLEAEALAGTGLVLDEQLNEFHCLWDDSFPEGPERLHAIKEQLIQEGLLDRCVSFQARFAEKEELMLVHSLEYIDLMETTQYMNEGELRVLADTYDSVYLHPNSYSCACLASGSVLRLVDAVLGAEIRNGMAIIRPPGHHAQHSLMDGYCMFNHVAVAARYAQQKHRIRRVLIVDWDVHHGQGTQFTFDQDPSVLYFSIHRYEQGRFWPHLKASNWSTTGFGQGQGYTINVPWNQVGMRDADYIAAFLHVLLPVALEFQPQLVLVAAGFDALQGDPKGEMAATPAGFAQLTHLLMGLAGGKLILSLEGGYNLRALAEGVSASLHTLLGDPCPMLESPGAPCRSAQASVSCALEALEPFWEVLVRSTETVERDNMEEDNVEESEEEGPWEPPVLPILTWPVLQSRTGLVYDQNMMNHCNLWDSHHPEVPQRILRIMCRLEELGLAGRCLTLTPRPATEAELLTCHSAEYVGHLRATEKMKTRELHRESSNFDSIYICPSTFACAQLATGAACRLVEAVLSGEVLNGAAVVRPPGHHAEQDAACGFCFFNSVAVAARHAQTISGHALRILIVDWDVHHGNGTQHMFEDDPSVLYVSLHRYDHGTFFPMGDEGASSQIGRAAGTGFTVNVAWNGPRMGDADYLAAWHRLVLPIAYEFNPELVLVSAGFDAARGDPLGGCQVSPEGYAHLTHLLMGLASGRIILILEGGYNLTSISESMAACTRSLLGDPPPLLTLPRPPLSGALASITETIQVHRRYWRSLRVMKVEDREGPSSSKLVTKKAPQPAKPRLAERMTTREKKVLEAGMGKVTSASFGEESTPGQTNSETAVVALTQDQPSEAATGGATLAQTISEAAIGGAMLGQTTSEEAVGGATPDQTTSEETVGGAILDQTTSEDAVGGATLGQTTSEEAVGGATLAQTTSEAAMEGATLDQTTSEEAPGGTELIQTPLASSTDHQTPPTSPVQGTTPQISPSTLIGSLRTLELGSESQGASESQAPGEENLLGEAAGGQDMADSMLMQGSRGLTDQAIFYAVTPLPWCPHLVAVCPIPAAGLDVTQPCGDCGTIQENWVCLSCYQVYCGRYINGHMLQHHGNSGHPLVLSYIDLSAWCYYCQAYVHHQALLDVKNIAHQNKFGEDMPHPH
The data set is described as follows: Inhibition of full length N-terminal GST-tagged human HDAC6 expressed in baculovirus expression system assessed as inhibition of fluorophore 7-amino-4-methylcoumarin release by fluorescence assay.

For data set [7], the system named is Hepatitis C virus. The data set is described as follows: Antiviral activity against HCV genotype 1b infected in human Huh7 cells assessed as reduction in viral RNA level at 0.5 uM after 3 days by RT-qPCR. In kind it is functional, Hepacivirus hominis, Huh-7. Further details: scale not given: the % may be the effect or the level left. The conditions noted are these: in the assay text read “2 uM” for “0.5 uM”. The method, boiled down: as §1

Data set [8] is described as follows: Cytotoxicity against human HuH7 cells assessed as inhibition of cell viability after 3 days by CellTiter 96 assay.
Data set [9] has as its target Matrix metalloproteinase-9 (Homo sapiens) (UniProt P14780). The data set is described as follows: Inhibition of human recombinant MMP9 catalytic domain (107 to 449 aa) expressed in Escherichia coli.
Data set [10] deals with T2, Histone deacetylase 11 (Homo sapiens) (UniProt Q96DB2).
T2 sequence (whole entry): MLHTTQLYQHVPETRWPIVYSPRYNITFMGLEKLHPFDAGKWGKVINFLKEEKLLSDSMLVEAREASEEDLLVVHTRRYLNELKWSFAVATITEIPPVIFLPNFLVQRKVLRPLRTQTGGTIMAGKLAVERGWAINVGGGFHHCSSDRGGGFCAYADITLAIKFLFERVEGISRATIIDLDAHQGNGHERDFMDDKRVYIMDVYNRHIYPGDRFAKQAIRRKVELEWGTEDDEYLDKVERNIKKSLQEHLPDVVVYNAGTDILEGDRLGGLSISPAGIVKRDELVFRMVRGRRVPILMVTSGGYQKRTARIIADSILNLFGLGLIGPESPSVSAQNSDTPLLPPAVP
The data set is described as follows: Inhibition of N-terminal GST-tagged human HDAC11 expressed in baculovirus expression system assessed as inhibition of fluorophore 7-amino-4-methylcoumarin release by fluorescence assay.

The target in data set [11] is Histone deacetylase 9 (Homo sapiens) (UniProt Q9UKV0). As to the kind of experiment: Inhibition of full length C-terminal His-tagged human HDAC9 (amino acids 604 to 1066 ) expressed in baculovirus expression system assessed as inhibition of fluorophore 7-amino-4-methylcoumarin release by fluorescence assay.

pEC50: −log10 of the molar value. Calls of active or inactive are those of the source. No cut-off for these calls is given here.

Disintegrin and metalloproteinase domain-containing protein 17 (Homo sapiens), sequence (P78536 whole entry, the tested form may be a part): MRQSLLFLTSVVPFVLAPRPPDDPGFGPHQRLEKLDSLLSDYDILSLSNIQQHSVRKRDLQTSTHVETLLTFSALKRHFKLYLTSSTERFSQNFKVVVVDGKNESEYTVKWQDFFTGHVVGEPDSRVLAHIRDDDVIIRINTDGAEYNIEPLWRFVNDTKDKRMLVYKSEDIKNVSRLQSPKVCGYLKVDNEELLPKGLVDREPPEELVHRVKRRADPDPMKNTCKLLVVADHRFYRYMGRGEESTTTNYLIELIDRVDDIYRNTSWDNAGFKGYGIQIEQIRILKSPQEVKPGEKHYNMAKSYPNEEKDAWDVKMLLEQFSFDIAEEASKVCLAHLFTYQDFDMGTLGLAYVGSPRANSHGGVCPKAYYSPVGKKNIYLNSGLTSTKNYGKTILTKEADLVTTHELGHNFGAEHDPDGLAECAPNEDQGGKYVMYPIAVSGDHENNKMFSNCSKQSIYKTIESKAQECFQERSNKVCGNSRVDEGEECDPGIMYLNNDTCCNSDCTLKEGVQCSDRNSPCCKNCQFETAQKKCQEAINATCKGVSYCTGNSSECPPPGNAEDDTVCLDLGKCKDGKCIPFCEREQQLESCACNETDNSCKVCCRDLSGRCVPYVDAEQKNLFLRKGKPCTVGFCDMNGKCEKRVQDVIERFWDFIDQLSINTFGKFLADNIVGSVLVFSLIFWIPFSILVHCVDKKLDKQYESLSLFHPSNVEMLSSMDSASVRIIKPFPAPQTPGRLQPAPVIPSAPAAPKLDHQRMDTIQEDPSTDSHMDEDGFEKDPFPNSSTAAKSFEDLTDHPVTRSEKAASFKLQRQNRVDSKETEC
Matrix metalloproteinase-9 (Homo sapiens), sequence (P14780 whole entry, the tested form may be a part): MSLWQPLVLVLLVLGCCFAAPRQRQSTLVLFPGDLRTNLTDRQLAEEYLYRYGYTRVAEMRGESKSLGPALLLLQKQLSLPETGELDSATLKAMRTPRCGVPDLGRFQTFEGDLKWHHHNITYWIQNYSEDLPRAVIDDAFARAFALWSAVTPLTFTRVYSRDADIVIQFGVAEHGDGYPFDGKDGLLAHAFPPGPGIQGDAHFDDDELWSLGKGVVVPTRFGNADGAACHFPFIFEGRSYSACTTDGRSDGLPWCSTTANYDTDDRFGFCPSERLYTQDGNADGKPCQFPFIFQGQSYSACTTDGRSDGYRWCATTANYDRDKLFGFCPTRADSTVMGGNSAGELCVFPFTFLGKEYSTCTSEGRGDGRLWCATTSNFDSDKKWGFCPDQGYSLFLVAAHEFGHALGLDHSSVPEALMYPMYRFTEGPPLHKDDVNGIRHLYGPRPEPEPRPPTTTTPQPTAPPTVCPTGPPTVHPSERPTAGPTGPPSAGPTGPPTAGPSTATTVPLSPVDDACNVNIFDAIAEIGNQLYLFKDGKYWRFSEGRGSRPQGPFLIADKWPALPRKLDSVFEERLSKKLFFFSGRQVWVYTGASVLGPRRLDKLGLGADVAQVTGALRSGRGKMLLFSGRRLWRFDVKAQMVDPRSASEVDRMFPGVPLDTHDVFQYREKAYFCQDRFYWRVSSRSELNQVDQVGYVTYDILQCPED
Histone deacetylase 9 (Homo sapiens), sequence (Q9UKV0 whole entry, the tested form may be a part): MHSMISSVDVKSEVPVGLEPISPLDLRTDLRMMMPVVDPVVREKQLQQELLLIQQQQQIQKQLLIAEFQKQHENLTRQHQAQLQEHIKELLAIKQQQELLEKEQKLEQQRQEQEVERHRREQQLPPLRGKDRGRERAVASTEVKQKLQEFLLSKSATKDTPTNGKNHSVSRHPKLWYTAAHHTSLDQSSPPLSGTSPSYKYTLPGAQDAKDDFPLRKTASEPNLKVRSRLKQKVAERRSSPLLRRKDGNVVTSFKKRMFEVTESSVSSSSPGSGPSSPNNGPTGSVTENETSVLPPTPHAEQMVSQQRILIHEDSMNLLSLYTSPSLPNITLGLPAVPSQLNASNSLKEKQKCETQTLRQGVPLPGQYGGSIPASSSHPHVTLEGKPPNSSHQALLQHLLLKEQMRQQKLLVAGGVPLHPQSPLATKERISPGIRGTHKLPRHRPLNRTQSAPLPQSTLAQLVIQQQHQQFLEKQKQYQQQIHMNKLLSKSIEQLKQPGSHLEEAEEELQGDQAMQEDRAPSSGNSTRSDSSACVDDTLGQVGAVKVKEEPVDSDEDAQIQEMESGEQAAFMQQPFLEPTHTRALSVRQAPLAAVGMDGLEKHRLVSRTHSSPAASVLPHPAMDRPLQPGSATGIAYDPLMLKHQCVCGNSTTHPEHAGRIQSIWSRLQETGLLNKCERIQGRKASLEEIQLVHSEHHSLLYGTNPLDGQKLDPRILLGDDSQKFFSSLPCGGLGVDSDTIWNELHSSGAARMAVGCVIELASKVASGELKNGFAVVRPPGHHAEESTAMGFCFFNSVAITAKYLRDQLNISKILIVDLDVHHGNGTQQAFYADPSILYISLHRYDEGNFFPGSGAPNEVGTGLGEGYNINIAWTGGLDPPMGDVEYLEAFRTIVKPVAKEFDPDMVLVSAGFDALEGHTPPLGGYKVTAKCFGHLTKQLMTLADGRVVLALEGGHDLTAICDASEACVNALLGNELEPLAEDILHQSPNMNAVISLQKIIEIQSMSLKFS

As usually defined, the pEC50 is −log10 of the EC50, conventionally taken in molar units. One may read the CC50 as the concentration that lowers cell viability or growth by half. Consider `O=C(NO)c1sc2ccccc2c1S(=O)(=O)c1ccccc1`, for which the inhibition entry in data set [1] and in [9] was “Active” throughout. Besides, the inhibition result in data set [2], in [4], in data set [6], in [10] and in data set [11] was “inactive” each time. This compound also gave a pEC50 in the data set with Hepatitis C virus [3] of 6.21. The Activity with Hepatitis C virus [5] and with Hepatitis C virus [7] was 75% in each case. For the same compound, in data set [8], the CC50 at 72 h stood at 57 µM.

The record behind these values is ChEMBL document CHEMBL3392986, “Hydroxamic acids block replication of hepatitis C virus” (J Med Chem, 2015).
